Measured values published in ChEMBL document CHEMBL1153581, “Synthesis, antiviral and anticancer activity of some novel thioureas derived from N-(4-nitro-2-phenoxyphenyl)-methanesulfonamide” (Eur J Med Chem, 2009).
Converted amounts (≈) assume the structure as drawn.

Legend:
[1] = tested on: HeLa; test: Cytotoxicity against human HeLa cells assessed as change in cell morphology; type: functional
In short: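 The minimum cytotoxic concentration (MCC) is the concentration causing a microscopically detectable alteration of cell morphology in the uninfected host cell culture.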

[2] = tested on: Human alphaherpesvirus 1; test: Antiviral activity against HSV1 KOS infected in HEL cells assessed as protection against virus-induced cytopathogenicity; type: functional; details: Human alphaherpesvirus 1, KOS
[3] = tested on: Human alphaherpesvirus 2; test: Antiviral activity against Herpes simplex virus 2 infected in HEL cells assessed as protection against in virus-induced cytopathogenicity; type: functional
[4] = tested on: Vesicular stomatitis virus; test: Antiviral activity against sVesicular stomatitis virus infected in HEL cells assessed as protection against virus-induced cytopathogenicity; type: functional
[5] = tested on: Human alphaherpesvirus 1; test: Antiviral activity against acyclovir-resistant thymidine kinase-deficient HSV1 KOS infected in human HEL cells assessed as protection against virus-induced cytopathogenicity; type: functional; details: Human alphaherpesvirus 1, KOS
[6] = tested on: Vesicular stomatitis virus; test: Antiviral activity against Vesicular stomatitis virus infected in human HeLa cells assessed as protection against virus-induced cytopathogenicity; type: functional
[7] = tested on: Coxsackievirus B4; test: Antiviral activity against Coxsackievirus B4 infected in human HeLa cells assessed as protection against virus-induced cytopathogenicity; type: functional; details: Enterovirus B
[8] = tested on: Respiratory syncytial virus; test: Antiviral activity against RSV infected in human HeLa cells assessed as protection against virus-induced cytopathogenicity; type: functional
[9] = tested on: Human respirovirus 3; test: Antiviral activity against Parainfluenza-3 virus infected in african green monkey Vero cells assessed as protection against virus-induced cytopathogenicity; type: functional
[10] = tested on: Mammalian orthoreovirus 1; test: Antiviral activity against Reovirus 1 infected in african green monkey Vero cells assessed as protection against virus-induced cytopathogenicity; type: functional
[11] = tested on: Sindbis virus; test: Antiviral activity against Sindbis virus infected in african green monkey Vero cells assessed as protection against virus-induced cytopathogenicity; type: functional
[12] = tested on: Coxsackievirus B4; test: Antiviral activity against Coxsackievirus B4 infected in african green monkey Vero cells assessed as protection against virus-induced cytopathogenicity; type: functional; details: Enterovirus B
[13] = tested on: Punta Toro virus; test: Antiviral activity against Punta Toro virus infected in african green monkey Vero cells assessed as protection against virus-induced cytopathogenicity; type: functional
[14] = Cytotoxicity against HEL cells assessed as change in cell morphology; type: cell-based; details: human
In short: (§1)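 HEL cell cultures examined under the microscope. Minimal cytotoxic concentration (MCC) is the concentration that causes a microscopically detectable alteration of cell morphology. Compounds were tested at subtoxic concentrations alongside the antiviral tests.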

[15] = Cytotoxicity against african green monkey Vero cells assessed as change in cell morphology; type: cell-based; details: chlorocebus sabaeus
In short: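 Vero cell cultures were used for the broad-spectrum antiviral screen. The MCC endpoint is the lowest concentration that causes a microscopically detectable alteration of cell morphology. Activity was called when 5 × MIC < MCC.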

[16] = tested on: Human betaherpesvirus 5; test: Antiviral activity against Cytomegalovirus AD169 infected in HEL cells assessed as reduction in virus plaque formation; type: functional, organism-based; details: Human betaherpesvirus 5, AD169, HEL
In short: (§2)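 Plaque reduction in HEL cells against CMV (AD-169, Davis) or VZV (TK⁺ OKA, TK⁻ 07/1), using a virus input of 20 PFU. EC50 is the concentration that reduced plaque formation by 50%.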

[17] = tested on: Cytomegalovirus; test: Antiviral activity against Cytomegalovirus Davis infected in HEL cells assessed as reduction in virus plaque formation; type: functional, organism-based; details: Human betaherpesvirus 5, Davis; in short: as §2
[18] = tested on: Human alphaherpesvirus 3; test: Antiviral activity against Varicella Zoster Virus OKA infected in HEL cells assessed as reduction in virus plaque formation; type: functional, organism-based; details: Human alphaherpesvirus 3, OKA; in short: as §2
[19] = tested on: Human alphaherpesvirus 3; test: Antiviral activity against thymidine kinase deficient Varicella Zoster Virus 07/1 infected in HEL cells assessed as reduction in virus plaque formation; type: functional, organism-based; details: Human alphaherpesvirus 3, 07/1, HEL; in short: as §2
[20] = Cytotoxicity against Cytomegalovirus infected HEL cells assessed as change in cell morphology; type: cell-based; details: human; in short: as §1
[21] = Cytotoxicity against Cytomegalovirus infected HEL cells assessed as reduction in cell growth; type: cell-based; details: human
[22] = Cytotoxicity against Varicella Zoster Virus infected human […] cells assessed as change in cell morphology; type: cell-based
[23] = Cytotoxicity against Varicella Zoster Virus infected human […] cells assessed as reduction in cell growth; type: cell-based
[24] = tested on: Human immunodeficiency virus 2; test: Antiviral activity against HIV-2 ROD infected human MT4 cells assessed as protection against virus-induced cytopathogenicity; type: functional, organism-based; details: Human immunodeficiency virus 2, ISOLATE ROD
In short: (§3)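 HIV-1 (IIIB) or HIV-2 (ROD) infection of MT-4 cells, scored as protection against virus-induced cytopathicity. IC50 was derived from protection.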

[25] = tested on: Human immunodeficiency virus 1; test: Antiviral activity against HIV-1 3B infected human MT4 cells assessed as protection against virus-induced cytopathogenicity; type: functional, organism-based; details: Human immunodeficiency virus 1, 3B; in short: as §3
[26] = Cytotoxicity against HIV-1 3B infected human MT4 cells; type: cell-based; details: HIV-1 3B-infected MT4 cells
[27] = tested on: Human immunodeficiency virus 1; test: Antiviral activity against HIV-1 3B infected in human MT4 cells assessed as protection against virus-induced cytopathogenicity at 125 ug/ml; type: functional
In short: (§4)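 MT-4 cells infected with HIV-1 (IIIB) or HIV-2 (ROD), with maximum protection (%) against virus-induced cytopathicity recorded at 125 of compound.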

[28] = tested on: Human immunodeficiency virus 2; test: Antiviral activity against HIV-2 ROD infected in human MT4 cells assessed as protection against virus-induced cytopathogenicity at 125 ug/ml; type: functional, ISOLATE ROD; in short: as §4

SMILES: CCNC(=S)Nc1ccc(NS(C)(=O)=O)c(Oc2ccccc2)c1
- MCC [1]: 200 µg/mL
- MIC50 [2]: 120 µg/mL (≈ 328 µM)
- MIC50 [3]: 120 µg/mL (≈ 328 µM)
- MIC50 [4]: > 200 µg/mL
- MIC50 [5]: 120 µg/mL (≈ 328 µM)
- MIC50 [6]: > 40 µg/mL
- MIC50 [7]: > 40 µg/mL
- MIC50 [8]: > 40 µg/mL
- MIC50 [9]: ≥ 24 µg/mL
- MIC50 [10]: > 40 µg/mL
- MIC50 [11]: > 40 µg/mL
- MIC50 [12]: > 40 µg/mL
- MIC50 [13]: > 40 µg/mL
- MCC [14]: > 200 µg/mL
- MCC [15]: 200 µg/mL
- EC50 [16]: > 100 µg/mL
- EC50 [17]: > 100 µg/mL
- EC50 [18]: > 100 µg/mL
- EC50 [19]: > 100 µg/mL
- CC50 [20]: > 100 µg/mL
- CC50 [21]: > 100 µg/mL
- CC50 [22]: > 100 µg/mL
- CC50 [23]: > 100 µg/mL
- IC50 [24]: 65.9 µg/mL (≈ 180 µM)
- IC50 [25]: 54.8 µg/mL (≈ 150 µM)
- CC50 [26]: > 125 µg/mL
- Activity [27]: 97%
- Activity [28]: 89.5%
